High-throughput results deposited in PubChem BioAssay by several laboratories.
Most compounds without a hit are left out; they make up all but 3% or so of the library.
sEH activator – increases human soluble epoxide hydrolase activity; P34913; purified human sEH enzymatic activity, activator screen; activation, % at 2 µM; 0.04% of 91,000 active; in the data active = activation above about 37%
Target sequence (P34913 whole entry, looked up): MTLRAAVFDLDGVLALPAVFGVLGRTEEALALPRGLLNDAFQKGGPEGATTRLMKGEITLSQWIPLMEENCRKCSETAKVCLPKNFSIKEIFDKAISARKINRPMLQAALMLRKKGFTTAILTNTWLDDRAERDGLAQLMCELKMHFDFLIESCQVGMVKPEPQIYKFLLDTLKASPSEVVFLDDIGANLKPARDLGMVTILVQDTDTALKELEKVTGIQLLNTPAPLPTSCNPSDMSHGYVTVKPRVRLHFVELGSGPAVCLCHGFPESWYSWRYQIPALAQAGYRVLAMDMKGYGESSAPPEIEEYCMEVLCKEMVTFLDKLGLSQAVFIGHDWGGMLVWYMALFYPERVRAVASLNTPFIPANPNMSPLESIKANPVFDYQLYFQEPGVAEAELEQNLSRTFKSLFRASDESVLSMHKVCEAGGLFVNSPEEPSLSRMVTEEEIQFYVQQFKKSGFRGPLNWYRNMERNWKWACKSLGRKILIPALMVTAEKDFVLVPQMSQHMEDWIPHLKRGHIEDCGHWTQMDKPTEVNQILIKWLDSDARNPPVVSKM
Yeast growth inh – chemicals that inhibit yeast BB579 growth in restrictive medium (lifespan-shortening candidates) | S. cerevisiae BB579 growth, OD615, 48 h | inhibition, % at 10 µM | 0.51% of 140,000 active;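 active = inhibition above a set limit, 3 SD over the mean compound inhibition, cut at about 44% in these data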
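controls = amphotericin B 10 µg/mL, positive | assay system = DeaD yeast strain BB579 | schedule = 48 h compound exposure at 30 °C after 4 h preincubation | detection = OD615 turbidity measurement | medium = restrictive CSMM-D medium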
sdo1 growth – restores growth of sdo1-depleted yeast. S. cerevisiae sdo1-depleted JHY4D growth rescue, OD600 30 h; stronger effect = higher value; pdr5 snq2 efflux-pump mutant strain. z-score at 10 µM. 0.21% of 140,000 active. AID 817;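 active = z-score above 3 at both the 24 hr and the 30 hr optical density reads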
Measles CPE – protection of cells from measles virus; Measles virus-infected cells, CPE protection, absorbance; protection (pct of control), % at 4 µM; 1.5% of 140,000 active; AID 841; in the data active = protection mostly above about 24%, no sharp cut-off; inactive = mostly below about 26%
Yeast lifespan up – extends the lifespan of yeast. S. cerevisiae growth with nicotinamide, OD615; deaD strain in restrictive glucose medium. 0.68% of 130,000 active. inhibition of the nicotinamide effect, % at 10 µM;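 active = inhibition above a set limit, placed 3 SD over the median of all compounds, cut at about 26% in these data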
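Buffer or medium: CSMM-D glucose medium, restrictive; test system: modified budding yeast, DeaD strain; compound: single dose 10 µM compound, 0.25% DMSO; schedule: culture preincubation 4 h, compound exposure 48 h, both 30 °C; detection: optical density (absorbance) at 615 nm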
sEH inh – soluble epoxide hydrolase (human) inhibition; inhibition, % at 2 µM; 0.34% of 91,000 active; P34913; recombinant human sEH enzymatic activity assay; in the data active = inhibition above about 80%
Numbers stand for hits; i = inactive; nt = no result given; + = active, no number.

SMILES | sEH activator | Yeast growth inh | sdo1 growth | Measles CPE | Yeast lifespan up | sEH inh
CSCCC(=O)N1C(C)CCCC1C(=O)O (stereo not drawn) | i | i | i | 26 | i | i
COc1ccc(-c2[nH]ncc2-c2ccc(Cl)cc2)c(O)c1 | i | 73 | i | i | i | i
CCOc1ccc2nc3c(cc2c1)CN(CCOC)C(=NC)S3 | i | i | i | 29.3 | nt | i
C=C1c2cc(C)ccc2NC(=O)N1c1ccccc1 | nt | i | i | i | i | nt
CN(Cc1ccccc1)Cc1nc2c(c(=O)n(C)c(=O)n2C)n1Cc1ccccc1Cl | i | i | i | 53 | i | i
COc1ccc(/C=N/Nc2snc(SC)c2C#N)cc1OC | i | i | i | 44 | i | i
Cc1c(NC(=S)N/N=C\c2ccccc2O)c(=O)n(-c2ccccc2)n1C | nt | i | i | 55 | i | nt
Cc1ccc(S(=O)(=O)N2CCCOC2CNC(=O)C(=O)NCCc2c[nH]c3ccccc23)cc1 (stereo not drawn) | nt | i | i | i | i | nt
CCN(CC)S(=O)(=O)c1ccc(Cl)c(C(=O)Oc2cccnc2)c1 | i | i | i | i | i | i
O=c1cc(-c2ccc(Cl)cc2)[nH][nH]1 | i | i | i | 41 | i | i
COC(=O)C(=O)/C=C(\O)c1ccc(C)cc1 | i | i | i | i | 73 | i
O=C(NCCc1c[nH]c2ccccc12)C(F)(F)F | i | i | i | 45 | i | i
Cc1c(Cl)c([N+](=O)[O-])nn1CC(=O)NC(C)C1CC2CCC1C2 (stereo not drawn) | i | i | i | 48 | i | i
CC(=O)C(=Nc1ccccc1Cl)NNc1ccc(Cl)cc1 | i | i | i | i | nt | i
CCCS(=O)(=O)n1nc(-c2ccc(OC)cc2)cc1N | i | i | i | 27.4 | i | i
Cc1nnc(SCC(=O)Nc2ccc(Cl)cn2)s1 | nt | i | i | i | i | nt
CC(C)N(C(=O)CSc1nnc(Cn2nnc3ccccc32)n1C)C(C)C | i | i | i | i | i | i
Cn1nnc2cc(C(=O)Nc3cccnc3)ccc21 | i | i | i | i | i | i
CCCCC(CC)Cn1c2nc3ccccc3nc2c2c(=N)oc(C)nc21 (stereo not drawn) | i | i | i | i | 93.9 | i
Cc1c(C(=O)O)cccc1-c1ccc(/C=N/Nc2ccc(Br)cc2)o1 | nt | 44 | i | i | i | nt
CCCn1c(C)cc(C(=O)COC(=O)c2ccc(Cl)c(S(=O)(=O)N3CCCC3)c2)c1C | nt | i | i | i | i | nt
O=C(N/C(=C\c1ccccc1)C(=O)N1CCN(CCO)CC1)c1ccccc1 | nt | i | i | i | i | nt
Cc1ccc(-n2c(C)cc(C(=O)COC(=O)C3=NNC(=O)CC3)c2C)cc1 | i | i | i | 29.2 | i | i
O=C(COC(=O)C1c2ccccc2Oc2ccccc21)NC1CCS(=O)(=O)C1 (stereo not drawn) | i | i | i | + | i | i
COc1cccc(/C=N/NC(=O)c2ccc(COc3ccc(Cl)cc3Cl)o2)c1 | i | i | i | 52 | i | i
SMILES | sEH activator | Yeast growth inh | sdo1 growth | Measles CPE | Yeast lifespan up | sEH inh
C[C@@H](C(=O)Nc1ccc2ccccc2c1)[C@H]1C[C@]1(C)[C@H](NC(=O)OCc1ccccc1)c1ccccc1 | nt | i | i | 38 | i | nt
CC(C)c1ccc(OCC(=O)Nc2ccc(OC(F)(F)F)cc2)cc1 | nt | i | i | 35 | i | nt
O=C1C2C3C=CC(C3=C(c3ccccc3)c3ccccc3)C2C(=O)N1Cc1ccccc1 (stereo not drawn) | i | i | i | i | i | i
Cc1c(Br)cc(C(=O)NCc2ccco2)c(C)c1C | nt | i | i | 103 | i | nt
O=C(O)C(NC(=O)c1ccccc1)=C(Cl)Cl | i | nt | nt | nt | nt | i
Cc1ccc(Nc2nc(CSc3nnc(-c4cccnc4)n3-c3ccccc3C)cs2)cc1 | nt | i | i | 53 | i | nt
COc1ccc(CCNC(=O)CSc2nn(-c3ccccc3)c(=S)s2)cc1OC | nt | i | i | i | i | nt
Cc1ccc(-c2ccc(/C=N\NC(=O)c3cc4c(ccc5ccccc54)o3)o2)cc1[N+](=O)[O-] | i | i | i | 51 | i | i
COc1ccc(/C=N/n2c(N)c(S(=O)(=O)c3cccs3)c3nc4ccccc4nc32)cc1OC | i | i | i | 32 | i | i
O=C(NNC(=O)C1CC(c2cccnc2)=NO1)Nc1cccc(F)c1 (stereo not drawn) | i | i | i | i | i | i
COc1cc(/C=N/n2nnnc2N)ccc1OCc1c(C)no[n+]1[O-] | nt | i | i | i | i | nt
CCn1c(CCNC(=O)c2cccs2)n[nH]c1=S | nt | i | i | i | i | nt
O=C(NCc1ccco1)C(c1ccccc1)N(Cc1ccccc1)C(=O)Cn1nnc2ccccc21 (stereo not drawn) | i | i | i | 40.9 | nt | i
CC(=O)Nc1ccc(C(=O)OCC(=O)N(Cc2ccccc2)C(C)(C)C)cc1 | i | i | i | i | 54 | i
COc1ccc(C2C(=O)N(C3CCCCC3)CC(=O)N2CC2COc3ccccc3O2)cc1 (stereo not drawn) | i | i | i | i | i | i
CCC(C)NC(=O)Cn1nc([N+](=O)[O-])c(Cl)c1C (stereo not drawn) | i | i | i | i | i | i
CN(C)Cc1ccccc1Cc1ccccc1 | nt | i | i | 38 | i | nt
O=C(Nc1cc(C(F)(F)F)ccc1Cl)C(Sc1cccc[n+]1[O-])c1ccccc1 (stereo not drawn) | nt | 93 | i | i | i | nt
Cc1ccc(-n2c(C)cc(C(=O)COC(=O)c3ccc[nH]c3=O)c2C)cc1C | nt | 99.2 | i | i | i | nt
O=C(CSc1ccc(C(F)(F)F)cc1[N+](=O)[O-])Nc1ccc2ccccc2c1 | nt | i | i | i | i | nt
COc1ccccc1C1(CC(=O)N2CCCCC2)CCOC(C(C)C)C1 (stereo not drawn) | i | i | i | i | i | i
O=S(=O)(NCCCc1ccccc1)c1ccccc1 | i | i | i | 35 | i | i
CCN(CC)S(=O)(=O)c1ccc(-n2cnnn2)c(C)c1 | i | i | i | 48 | i | i
CCOc1c2ccc(C(=O)NCc3ccc(C(F)(F)F)cc3C(F)(F)F)cc2nn1C | i | i | i | i | i | i
CCNc1nc(NCC)n2c(SC(C(=O)Nc3cc(C)ccc3C)c3ccccc3)nnc2n1 (stereo not drawn) | nt | i | i | 80 | i | nt
SMILES | sEH activator | Yeast growth inh | sdo1 growth | Measles CPE | Yeast lifespan up | sEH inh
Cc1ncc(CO)c2cc(C(N)=O)c(=Nc3ccccc3)oc12 | i | i | i | 48.1 | i | i
COc1cc(/C(C)=N\NC(N)=S)cc(OC)c1OC | nt | i | i | 35 | i | nt
O=C(NCc1ccc2c(c1)OCO2)C1CCN(c2ccc(S(=O)(=O)N3CCCC3)cc2)CC1 | i | i | i | i | i | 86
CCOC(=O)C1=C(C)NC(=O)C1CC(=O)O (stereo not drawn) | nt | i | i | i | i | nt
CCOc1ccc(OCCCN(C)C)cc1 | i | i | i | i | i | i
C=C(C(=O)c1ccccc1)C(C)C(=C)C(=O)c1ccccc1 | nt | i | i | i | 46.3 | nt
